From ChEMBL document CHEMBL3751694, “1-Piperazinylphthalazines as potential VEGFR-2 inhibitors and anticancer agents: Synthesis and in vitro biological evaluation” (Eur J Med Chem, 2016)

tested on: CCRF-CEM; test: Growth inhibition of human CCRF-CEM cells at 10 uM after 48 hrs by SRB method; assay type: functional; settings: read-out: GI
Method in brief: (§1)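 NCI 56-line primary screen at a single 10^-5 M concentration. Cells grown in RPMI 1640 with 5% FBS and 2 mM L-glutamine, plated at 5000–40,000 cells/well, then preincubated for 24 h. Exposure was 48 h at 37 °C and 5% CO2. Adherent cells were fixed with cold TCA at 10% final, suspension cells at 16%. Staining used 0.4% SRB, read at 515 nm. Results are % growth inhibition relative to control.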

Structure (SMILES) | inhibition of growth at 10 µM
COc1ccc(-c2csc(NC(=O)CN3CCN(c4nnc(-c5ccccc5)c5ccccc45)CC3)n2)cc1 | 34%
O=C(CN1CCN(c2nnc(-c3ccccc3)c3ccccc23)CC1)Nc1nccs1 | 30%

tested on: not listed separately; test: Growth inhibition of human UO31 cells at 10 uM after 48 hrs by SRB method; assay type: functional; settings: UO-31, 48 h, read-out: GI
Method in brief: (§2)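 NCI 56-line screen, single-dose primary assay at 10^-5 M. Cells grown in RPMI 1640 with 5% FBS and 2 mM L-glutamine, plated at 5000–40,000 cells/well and held 24 h at 37 °C, 5% CO2 before drug addition. Compound was given from DMSO stock, exposure 48 h, then TCA fixation and SRB staining with absorbance at 515 nm. % growth is taken relative to time-zero and untreated controls.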

Structure (SMILES) | inhibition of growth at 10 µM
COc1ccc(C(=O)CN2CCN(c3nnc(-c4ccccc4)c4ccccc34)CC2)cc1 | 35%
COc1ccc(-c2csc(NC(=O)CN3CCN(c4nnc(-c5ccccc5)c5ccccc45)CC3)n2)cc1 | 48%
O=C(CN1CCN(c2nnc(-c3ccccc3)c3ccccc23)CC1)Nc1nccs1 | 40%

tested on: not listed separately; test: Growth inhibition of human HL-60(TB) cells at 10 uM after 48 hrs by SRB method; assay type: functional; settings: HL-60, 48 h, read-out: GI
Method in brief: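 NCI single-dose primary screen at 10^-5 M, 48 h exposure. Cells grown in RPMI 1640 with 5% FBS and 2 mM L-glutamine. Suspension cells fixed in situ with TCA (final 16%), stained with SRB, absorbance read at 515 nm. Percent growth inhibition calculated against time-zero and untreated control plates.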

Structure (SMILES) | inhibition of growth at 10 µM
COc1ccc(-c2csc(NC(=O)CN3CCN(c4nnc(-c5ccccc5)c5ccccc45)CC3)n2)cc1 | 40%
O=C(CN1CCN(c2nnc(-c3ccccc3)c3ccccc23)CC1)Nc1nccs1 | 38%

tested on: not listed separately; test: Growth inhibition of human HCT116 cells at 10 uM after 48 hrs by SRB method; assay type: functional; settings: HCT-116, 48 h, read-out: GI; method in brief: as §1

Structure (SMILES) | inhibition of growth at 10 µM
COc1ccc(-c2csc(NC(=O)CN3CCN(c4nnc(-c5ccccc5)c5ccccc45)CC3)n2)cc1 | 32%

tested on: not listed separately; test: Growth inhibition of human PC3 cells at 10 uM after 48 hrs by SRB method; assay type: functional; settings: PC-3, 48 h, read-out: GI; method in brief: as §1

Structure (SMILES) | inhibition of growth at 10 µM
COc1ccc(-c2csc(NC(=O)CN3CCN(c4nnc(-c5ccccc5)c5ccccc45)CC3)n2)cc1 | 47%
O=C(CN1CCN(c2nnc(-c3ccccc3)c3ccccc23)CC1)Nc1nccs1 | 38%

tested on: not listed separately; test: Growth inhibition of human COLO205 cells at 10 uM after 48 hrs by SRB method; assay type: functional; settings: COLO 205, 48 h, read-out: GI; method in brief: as §1

Structure (SMILES) | inhibition of growth at 10 µM
COc1ccc(-c2csc(NC(=O)CN3CCN(c4nnc(-c5ccccc5)c5ccccc45)CC3)n2)cc1 | 40%

tested on: MDA-MB-468; test: Growth inhibition of human MDA-MB-468 cells at 10 uM after 48 hrs by SRB method; assay type: functional; settings: MDA-MB-468, 48 h, read-out: GI; method in brief: as §1

Structure (SMILES) | inhibition of growth at 10 µM
COc1ccc(-c2csc(NC(=O)CN3CCN(c4nnc(-c5ccccc5)c5ccccc45)CC3)n2)cc1 | 58%
O=C(CN1CCN(c2nnc(-c3ccccc3)c3ccccc23)CC1)Nc1nccs1 | 59%

tested on: not listed separately; test: Growth inhibition of human UACC62 cells at 10 uM after 48 hrs by SRB method; assay type: functional; settings: UACC-62, 48 h, read-out: GI; method in brief: as §2

Structure (SMILES) | inhibition of growth at 10 µM
O=C(CN1CCN(c2nnc(-c3ccccc3)c3ccccc23)CC1)Nc1nccs1 | 37%

tested on: not listed separately; test: Growth inhibition of human OVCAR3 cells at 10 uM after 48 hrs by SRB method; assay type: functional; settings: OVCAR-3, 48 h, read-out: GI; method in brief: as §1

Structure (SMILES) | inhibition of growth at 10 µM
O=C(CN1CCN(c2nnc(-c3ccccc3)c3ccccc23)CC1)Nc1nccs1 | 38%

tested on: not listed separately; test: Growth inhibition of human Caki1 cells at 10 uM after 48 hrs by SRB method; assay type: functional; settings: CAKI-1, 48 h, read-out: GI; method in brief: as §1

Structure (SMILES) | inhibition of growth at 10 µM
COc1ccc(-c2csc(NC(=O)CN3CCN(c4nnc(-c5ccccc5)c5ccccc45)CC3)n2)cc1 | 33%

tested on: SR; test: Growth inhibition of human SR cells at 10 uM after 48 hrs by SRB method; assay type: functional; settings: read-out: GI; method in brief: as §1

Structure (SMILES) | inhibition of growth at 10 µM
COc1ccc(-c2csc(NC(=O)CN3CCN(c4nnc(-c5ccccc5)c5ccccc45)CC3)n2)cc1 | 44%
O=C(CN1CCN(c2nnc(-c3ccccc3)c3ccccc23)CC1)Nc1nccs1 | 31%

tested on: MDA-MB-231; test: Growth inhibition of human MDA-MB-231 cells at 10 uM after 48 hrs by SRB method; assay type: functional; settings: MDA-MB-231, 48 h, read-out: GI; method in brief: as §1

Structure (SMILES) | inhibition of growth at 10 µM
COc1ccc(-c2csc(NC(=O)CN3CCN(c4nnc(-c5ccccc5)c5ccccc45)CC3)n2)cc1 | 42%

tested on: K562; test: Growth inhibition of human K562 cells at 10 uM after 48 hrs by SRB method; assay type: functional; settings: K562, 48 h, read-out: GI; method in brief: as §1

Structure (SMILES) | inhibition of growth at 10 µM
COc1ccc(C(=O)CN2CCN(c3nnc(-c4ccccc4)c4ccccc34)CC2)cc1 | 30%
COc1ccc(-c2csc(NC(=O)CN3CCN(c4nnc(-c5ccccc5)c5ccccc45)CC3)n2)cc1 | 48%
O=C(CN1CCN(c2nnc(-c3ccccc3)c3ccccc23)CC1)Nc1nccs1 | 36%

tested on: NCI/ADR-RES; test: Growth inhibition of human NCI/ADR-RES cells at 10 uM after 48 hrs by SRB method; assay type: functional; settings: read-out: GI; method in brief: as §1

Structure (SMILES) | inhibition of growth at 10 µM
O=C(CN1CCN(c2nnc(-c3ccccc3)c3ccccc23)CC1)Nc1nccs1 | 32%

tested on: A498; test: Growth inhibition of human A498 cells at 10 uM after 48 hrs by SRB method; assay type: functional; settings: A498, 48 h, read-out: GI; method in brief: as §1

Structure (SMILES) | inhibition of growth at 10 µM
COc1ccc(-c2csc(NC(=O)CN3CCN(c4nnc(-c5ccccc5)c5ccccc45)CC3)n2)cc1 | 43%

tested on: T47D; test: Growth inhibition of human T47D cells at 10 uM after 48 hrs by SRB method; assay type: functional; settings: read-out: GI; method in brief: as §2

Structure (SMILES) | inhibition of growth at 10 µM
COc1ccc(C(=O)CN2CCN(c3nnc(-c4ccccc4)c4ccccc34)CC2)cc1 | 36%
COc1ccc(-c2csc(NC(=O)CN3CCN(c4nnc(-c5ccccc5)c5ccccc45)CC3)n2)cc1 | 82%
O=C(CN1CCN(c2nnc(-c3ccccc3)c3ccccc23)CC1)Nc1nccs1 | 64%

tested on: NCI-H522; test: Growth inhibition of human NCI-H522 cells at 10 uM after 48 hrs by SRB method; assay type: functional; settings: NCI-H522, 48 h, read-out: GI; method in brief: as §1

Structure (SMILES) | inhibition of growth at 10 µM
COc1ccc(C(=O)CN2CCN(c3nnc(-c4ccccc4)c4ccccc34)CC2)cc1 | 35%
COc1ccc(-c2csc(NC(=O)CN3CCN(c4nnc(-c5ccccc5)c5ccccc45)CC3)n2)cc1 | 34%
O=C(CN1CCN(c2nnc(-c3ccccc3)c3ccccc23)CC1)Nc1nccs1 | 41%

tested on: not listed separately; test: Growth inhibition of human […] cells at 10 uM after 48 hrs by SRB method; assay type: functional; settings: read-out: GI; method in brief: as §1

Structure (SMILES) | inhibition of growth at 10 µM
COc1ccc(C(=O)CN2CCN(c3nnc(-c4ccccc4)c4ccccc34)CC2)cc1 | 32%
COc1ccc(-c2csc(NC(=O)CN3CCN(c4nnc(-c5ccccc5)c5ccccc45)CC3)n2)cc1 | 50%
O=C(CN1CCN(c2nnc(-c3ccccc3)c3ccccc23)CC1)Nc1nccs1 | 51%

tested on: not listed separately; test: Growth inhibition of human MOLT4 cells at 10 uM after 48 hrs by SRB method; assay type: functional; settings: MOLT-4, 48 h, read-out: GI; method in brief: as §1

Structure (SMILES) | inhibition of growth at 10 µM
COc1ccc(-c2csc(NC(=O)CN3CCN(c4nnc(-c5ccccc5)c5ccccc45)CC3)n2)cc1 | 62%
O=C(CN1CCN(c2nnc(-c3ccccc3)c3ccccc23)CC1)Nc1nccs1 | 39%

tested on: SK-MEL-5; test: Growth inhibition of human SK-MEL-5 cells at 10 uM after 48 hrs by SRB method; assay type: functional; settings: SK-MEL-5, 48 h, read-out: GI; method in brief: as §1

Structure (SMILES) | inhibition of growth at 10 µM
COc1ccc(-c2csc(NC(=O)CN3CCN(c4nnc(-c5ccccc5)c5ccccc45)CC3)n2)cc1 | 46%
O=C(CN1CCN(c2nnc(-c3ccccc3)c3ccccc23)CC1)Nc1nccs1 | 36%

tested on: NCI-H226; test: Growth inhibition of human NCI-H226 cells at 10 uM after 48 hrs by SRB method; assay type: functional; settings: NCI-H226, 48 h, read-out: GI; method in brief: as §1

Structure (SMILES) | inhibition of growth at 10 µM
COc1ccc(-c2csc(NC(=O)CN3CCN(c4nnc(-c5ccccc5)c5ccccc45)CC3)n2)cc1 | 36%

tested on: A549; test: Growth inhibition of human A549 cells at 10 uM after 48 hrs by SRB method; assay type: functional; settings: A549, 48 h, read-out: GI; method in brief: as §1

Structure (SMILES) | inhibition of growth at 10 µM
COc1ccc(-c2csc(NC(=O)CN3CCN(c4nnc(-c5ccccc5)c5ccccc45)CC3)n2)cc1 | 34%

tested on: not listed separately; test: Growth inhibition of human HOP92 cells at 10 uM after 48 hrs by SRB method; assay type: functional; settings: HOP-92, 48 h, read-out: GI; method in brief: as §1

Structure (SMILES) | inhibition of growth at 10 µM
O=C(CN1CCN(c2nnc(-c3ccccc3)c3ccccc23)CC1)Nc1nccs1 | 35%

tested on: not listed separately; test: Growth inhibition of human TK10 cells at 10 uM after 48 hrs by SRB method; assay type: functional; settings: TK-10, 48 h, read-out: GI; method in brief: as §2

Structure (SMILES) | inhibition of growth at 10 µM
COc1ccc(-c2csc(NC(=O)CN3CCN(c4nnc(-c5ccccc5)c5ccccc45)CC3)n2)cc1 | 32%
